Source: PubChem
aSyn 5UTR inh: MLPCN primary screen, SNCA 5' untranslated region; inhibition, % (tested at 7.5 µM); AID 1813, 2009; alpha-synuclein 5'UTR reporter, inhibitor activity; actives 0.82% (n = 300,000); in the data active means inhibition above about 60%;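 further: H4 neuroglioblastoma cells stably carrying SNCA 5'UTR luciferase fusion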
T cruzi repl: inhibitors of intracellular T. cruzi growth, primary screen, luminescence, NIH3T3 host cells. T. cruzi beta-gal in NIH3T3, 90 h. inhibition, % (test concentration not listed). AID 1885, 2009. actives 1.4% (n = 300,000);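 active means mean inhibition across valid replicates above about 55%, limit read from the data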;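 further: signal also drops with host cell toxicity which is not excluded here; higher percent means less beta-gal luminescence so fewer parasites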
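assay system = mouse NIH/3T3 fibroblasts infected with β-gal-expressing T. cruzi Tulahuen C4 | input = 5,000 NIH/3T3 host cells per well | buffer or medium = DMEM plus 2% FBS | timing = 3 h host attachment, then at least 90 h co-culture | measured by = GalScreen luminescence, 60 min | evaluation = luminescence reflecting intracellular parasite burden, expressed as percent inhibition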
CSC inhib: cancer stem cell viability inhibitors, primary screen, luminescence; cancer stem cell-like cells viability; inhibition, % at 7.5 µM; actives 1.1% (n = 300,000); in the data active means inhibition above about 75%; tested in HMLE shEcad cells
SKKanGAS inh: S. pyogenes SKKanGAS growth inhibitors in kanamycin, primary screen, streptokinase expression inhibitor project, SKKanGAS strain, BacTiter-Glo luminescence | inhibition, % at 7.5 µM | actives 1.3% (n = 300,000) | 6 h;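 active means mean replicate score, as percent of positive control median, at least 50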;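 further: strain carries kanamycin resistance gene driven by streptokinase promoter and grows in 40 µg/ml kanamycin; loss of luminescence reflects streptokinase promoter inhibition or plain growth inhibition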
Mdm2 MdmX PPI: inhibitors of human Mdm2-MdmX association, primary screen, cell-based, luminescence, split luciferase, SaOS-2, uHTS. Protein Mdm4 (Homo sapiens) + E3 ubiquitin-protein ligase Mdm2 (Homo sapiens), …. SaOS-2 split-luciferase Mdm2/MdmX complementation. inhibition, % at 8 µM. actives 3% (n = 330,000);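 active means inhibition of at least 50% at 8 µM in the primary screen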
Target sequence (O15151 whole entry, looked up): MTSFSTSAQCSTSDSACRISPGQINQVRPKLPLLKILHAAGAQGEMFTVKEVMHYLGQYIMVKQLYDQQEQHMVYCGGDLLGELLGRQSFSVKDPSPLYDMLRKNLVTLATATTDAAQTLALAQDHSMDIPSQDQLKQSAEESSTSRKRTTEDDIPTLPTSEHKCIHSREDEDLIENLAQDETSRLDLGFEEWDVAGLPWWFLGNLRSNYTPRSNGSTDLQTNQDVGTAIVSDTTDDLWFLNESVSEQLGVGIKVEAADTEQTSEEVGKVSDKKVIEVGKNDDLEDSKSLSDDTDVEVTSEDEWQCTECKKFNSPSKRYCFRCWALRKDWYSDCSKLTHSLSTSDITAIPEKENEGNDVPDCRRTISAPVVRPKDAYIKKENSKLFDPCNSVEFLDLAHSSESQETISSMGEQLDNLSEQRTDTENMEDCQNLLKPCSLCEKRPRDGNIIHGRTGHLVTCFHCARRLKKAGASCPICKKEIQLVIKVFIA
Target sequence (Q00987 whole entry, looked up): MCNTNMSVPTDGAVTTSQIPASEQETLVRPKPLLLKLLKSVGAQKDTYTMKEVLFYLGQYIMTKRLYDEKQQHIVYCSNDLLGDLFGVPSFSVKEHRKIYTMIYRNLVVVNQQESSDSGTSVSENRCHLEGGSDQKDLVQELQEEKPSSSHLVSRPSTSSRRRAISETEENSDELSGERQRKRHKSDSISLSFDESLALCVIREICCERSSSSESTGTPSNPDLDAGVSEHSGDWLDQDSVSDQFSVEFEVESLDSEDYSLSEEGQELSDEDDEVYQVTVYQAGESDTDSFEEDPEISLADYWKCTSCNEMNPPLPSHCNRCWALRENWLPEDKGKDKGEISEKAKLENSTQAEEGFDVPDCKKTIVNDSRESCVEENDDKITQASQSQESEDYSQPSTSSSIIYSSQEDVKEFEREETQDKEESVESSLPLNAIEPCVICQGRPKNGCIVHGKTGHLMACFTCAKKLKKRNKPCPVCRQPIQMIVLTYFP
Mdm2-MdmX conf: Mdm2-MdmX complex disruptors, retested hits, confirmation, luminescence, single concentration | shares compounds with Mdm2 MdmX PPI | Mdm2-MdmX binding, luminescent assay | inhibition, % at 8 µM | actives 55% (n = 10,000) | AID 489028, 2010; in the data active means inhibition above about 40%
FLuc counter: full-length luciferase signal inhibition, confirmation, counter-screen for Mdm2/MdmX interaction inhibitor project, cell-based, single concentration, SaOS-2; shares compounds with Mdm2 MdmX PPI; SaOS-2 full-length luciferase counterscreen, luminescence; inhibition, % at 8 µM; actives 77% (n = 6,200); AID 504607, 2011;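 active means mean inhibition at 8 µM reaching about 37%, which flags the compound as non-specific, limit read from the data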;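 further: p53-null SaOS-2 cells with luciferase driven by a doxycycline-inducible promoter; compound on cells about two nights before reading with doxycycline added after day one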
Each line names hits and unclear results; the compound was inactive in the other large screens (follow-up assays come after a bar, where shown). Sampled rows, rich in hits. Any-hit rate of the full collection: about 5.4%.

O=C(O)COc1ccccc1C(Nc1cccnc1)c1cc(Cl)c2cccnc2c1O (stereo unspecified)	none (no result: CSC inhib)
COC(=O)c1sccc1N/N=C/c1cccc(OC)c1O	none
Cc1ccc(CNC(=O)CN(C)C2=NS(=O)(=O)c3ccccc32)cc1	none (no result: aSyn 5UTR inh, T cruzi repl, SKKanGAS inh)
N#Cc1c(Oc2ccc3ccccc3c2)sc(C(=O)c2ccccc2)c1N	Mdm2 MdmX PPI 75 (no result: CSC inhib) | Mdm2-MdmX conf inactive
Cc1ccc(NC(=O)c2cc(N3CCOCC3)nc3ccccc23)cc1	Mdm2 MdmX PPI 55 | Mdm2-MdmX conf inactive | FLuc counter 45
CCN1CCN(CCCNC(=O)Cn2nc(C)n3nc(-c4ccccc4)cc3c2=O)CC1	none
Cc1ccc2[nH]c(O)c(N=Nc3nc4ccccc4s3)c2c1	T cruzi repl 61, SKKanGAS inh 108, Mdm2 MdmX PPI 68 | Mdm2-MdmX conf 55 | FLuc counter 47
CNCCC(Oc1ccc(C(F)(F)F)cc1)c1ccccc1 (stereo unspecified)	Mdm2 MdmX PPI 51 | Mdm2-MdmX conf inactive
O=C(Nc1cccc2c1CCCC2)c1cc([N+](=O)[O-])ccc1Cl	Mdm2 MdmX PPI 62.1 | Mdm2-MdmX conf inactive
Cc1cc(C(=O)CN2C(=O)C(=O)N(Cc3ccccc3)C2=O)c(C)n1-c1ccccc1F	Mdm2 MdmX PPI 52 | Mdm2-MdmX conf 51 | FLuc counter 51
O=C(NS(=O)(=O)Oc1ccc(F)c(Cl)c1)OC[C@@H]1CCCN2CCCCC12 (stereo partly specified)	none
Cc1cccc(C)c1NC(=O)CNC(=O)C1CC(=O)N(Cc2ccccc2)C1 (stereo unspecified)	none
Cc1cc(N2CCCCC2)nc(NCc2ccccc2)n1	T cruzi repl 55.7, Mdm2 MdmX PPI 64.7 (no result: CSC inhib) | Mdm2-MdmX conf 44.7 | FLuc counter 60.6
COc1ccc(OCC(=O)N2CCCC(CO)(CCOc3ccccc3)C2)cc1 (stereo unspecified)	none
COc1ccc(/C=C2/SC(=S)N(CCCC(=O)Nc3ccc(O)cc3)C2=O)cc1OC	Mdm2 MdmX PPI 89.9 | Mdm2-MdmX conf 47.7 | FLuc counter inactive
COc1cccc2sc(Nc3nc(-c4ccncc4)cs3)nc12	aSyn 5UTR inh 105, T cruzi repl 76, Mdm2 MdmX PPI 61 | Mdm2-MdmX conf 46 | FLuc counter 51
C#CCOCCOCCOCCNc1nc(N2CCN(C(=O)CCCCCCCCCCNC(=O)[C@@H](CCSC)n3cc(CCO)nn3)CC2)nc(N2CCN(C(=O)CCCCCCCCCCNC(=O)[C@H]([C@@H](C)CC)n3cc(CCCCCN)nn3)CC2)n1	Mdm2 MdmX PPI 92.1 (no result: aSyn 5UTR inh, T cruzi repl, SKKanGAS inh) | Mdm2-MdmX conf inactive
Cc1cc(N2C(=O)CCC2=O)ccc1NC(=O)c1cccs1	none
CC(NCCCOc1cccc2ccccc12)c1ccccc1 (stereo unspecified)	Mdm2 MdmX PPI 58 (no result: CSC inhib) | Mdm2-MdmX conf inactive
CCOc1cc(/C=C2/NC(=S)NC2=O)ccc1OCc1ccc([N+](=O)[O-])cc1	aSyn 5UTR inh 62, SKKanGAS inh 74, Mdm2 MdmX PPI 60 | Mdm2-MdmX conf inactive
Cc1cc(N2CCOCC2)nc(NCc2ccccc2)n1	none
Cc1ccccc1CS(=O)(=O)c1ncc(Cl)c(C(=O)Nc2ccc(F)cc2)n1	aSyn 5UTR inh 64, CSC inhib 98, Mdm2 MdmX PPI 100 | Mdm2-MdmX conf 65 | FLuc counter 52
CS(=O)(=O)N(CC(=O)Nc1cccc(F)c1)c1cccc([N+](=O)[O-])c1	none
CCC(C)NC(=O)c1c(N)n(/N=C/c2cccnc2)c2nc3ccccc3nc12 (stereo unspecified)	Mdm2 MdmX PPI 64.8 | Mdm2-MdmX conf 59.5 | FLuc counter 60.6
Cn1c(=O)[nH]c(=O)c2c1nc(CN1CCN(c3cccc(Cl)c3)CC1)n2CCCc1ccccc1	none
CCn1nc(C)c(CN2CCCC(CO)(Cc3ccccc3)C2)c1C (stereo unspecified)	none
COc1cc(/C=N/NC(=O)c2ccncc2)ccc1OC(=O)c1cc(OC)c(OC)c(OC)c1	none (no result: CSC inhib)
Brc1ccc2c(c1)C(c1ccc(N3CCOCC3)cc1)=NNC(c1cccs1)=N2	Mdm2 MdmX PPI 59.4 | Mdm2-MdmX conf inactive
CC1c2cc3c(cc2CCN1C(=O)c1ccc(Br)cc1)OCCCO3 (stereo unspecified)	Mdm2 MdmX PPI 69.5 | Mdm2-MdmX conf 45.7 | FLuc counter 46.6
CC1=C(Nc2ccc(C(=O)O)cc2)C(=O)c2ccccc2C1=O	none
CC(C)N1C/C(=C/c2ccsc2)C(=O)/C(=C/c2ccsc2)C1	Mdm2 MdmX PPI 92 | Mdm2-MdmX conf inactive
CC(=O)c1c(C)[nH]c(C(=O)Nc2nc(-c3ccc(Cl)cc3)cs2)c1C	none
Cc1ccc(NC(=O)c2cc(S(=O)(=O)N(C)C)ccc2N2CCCC2)cc1F	Mdm2 MdmX PPI 52 | Mdm2-MdmX conf inactive
O=C1c2cccc3cccc(c23)C(=O)N1CC1CCN(CC(O)COc2ccc3ccccc3c2)CC1 (stereo unspecified)	T cruzi repl 66, CSC inhib 103, SKKanGAS inh 70, Mdm2 MdmX PPI 73 | Mdm2-MdmX conf inactive | FLuc counter 52
O=C(COC(=O)C1CC(=O)N(Cc2ccccc2)C1)Nc1cccc([N+](=O)[O-])c1 (stereo unspecified)	none (no result: aSyn 5UTR inh, T cruzi repl, SKKanGAS inh)
CCC(C(=O)NNC(=O)c1cnccn1)c1ccccc1 (stereo unspecified)	none (no result: CSC inhib)
O=c1oc(C2(O)CCCCC2)cc2ccc(-c3ccc4[nH]ccc4c3)cc12	Mdm2 MdmX PPI 81.5 (no result: aSyn 5UTR inh, T cruzi repl, CSC inhib, SKKanGAS inh) | Mdm2-MdmX conf 61.0 | FLuc counter 41.2
CC(C)CNC(=S)NC(=O)c1csc([N+](=O)[O-])c1	none
O=C(O)c1n[nH]c2c1CC(C1CCCCC1)CC2 (stereo unspecified)	none (no result: aSyn 5UTR inh, T cruzi repl, SKKanGAS inh)
CN(Cc1ccc(Cl)s1)C(=O)CCl	T cruzi repl 59, Mdm2 MdmX PPI 54 | Mdm2-MdmX conf 41 | FLuc counter 52
O=C(COc1ccc(-c2ccccc2)cc1)N1CCN(S(=O)(=O)Cc2ccccc2)CC1	Mdm2 MdmX PPI 57 | Mdm2-MdmX conf 59 | FLuc counter 75
Cc1ccc(C(=O)c2oc3ccccc3c2NC(=O)c2cc(-c3cc(C)ccc3O)n[nH]2)cc1	Mdm2 MdmX PPI 78 | Mdm2-MdmX conf inactive | FLuc counter 72
CCOC(=O)c1sc(NC(=S)NC(=O)c2ccccc2)c(C(=O)OCC)c1C	Mdm2 MdmX PPI 85 | Mdm2-MdmX conf inactive
COc1cccc(/C=C2\SC(=S)N(CCCC(=O)NC3=NCCS3)C2=O)c1	Mdm2 MdmX PPI 62.5 | Mdm2-MdmX conf inactive
CC(C)(C)NS(=O)(=O)c1ccc(NC(=O)C2CC(=O)N(CCc3ccc(F)cc3)C2)cc1 (stereo unspecified)	none (no result: CSC inhib)
